This note sets out measurements from ChEMBL document CHEMBL1145348, “Synthesis and biochemical evaluation of a range of potent benzyl imidazole-based compounds as potential inhibitors of the enzyme complex 17alpha-hydroxylase/17,20-lyase (P450(17alpha))” (Bioorg Med Chem Lett, 2006).

Test [1] deals with T1, Steroid 17-alpha-hydroxylase/17,20 lyase (Rattus norvegicus, UniProt P11715).
T1 sequence (P11715 whole entry): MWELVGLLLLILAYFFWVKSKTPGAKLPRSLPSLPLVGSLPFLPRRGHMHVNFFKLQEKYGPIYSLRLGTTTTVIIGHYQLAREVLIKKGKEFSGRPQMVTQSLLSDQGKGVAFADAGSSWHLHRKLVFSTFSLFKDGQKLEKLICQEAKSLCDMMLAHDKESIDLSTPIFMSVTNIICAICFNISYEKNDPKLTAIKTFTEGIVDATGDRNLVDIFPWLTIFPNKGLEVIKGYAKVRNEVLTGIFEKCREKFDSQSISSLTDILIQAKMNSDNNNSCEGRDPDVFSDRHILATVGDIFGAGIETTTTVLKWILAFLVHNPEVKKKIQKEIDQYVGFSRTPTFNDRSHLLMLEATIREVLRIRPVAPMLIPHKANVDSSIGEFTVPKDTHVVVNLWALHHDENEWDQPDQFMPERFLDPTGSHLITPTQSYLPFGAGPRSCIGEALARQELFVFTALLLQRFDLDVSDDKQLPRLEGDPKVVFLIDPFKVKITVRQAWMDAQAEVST
As to the kind of experiment: Inhibition of rat microsomal 17-alpha-hydroxylase component of P450-17alpha. The method, boiled down:
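Microsomal enzyme (final 0.16 mg/mL) preincubated mixture at 37 °C, 15 min reaction in 50 mM sodium phosphate pH 7.4 with NADPH generating system and radiolabelled progesterone (1.5 μM); inhibitor in ethanol. Ether extraction, TLC (DCM/ethyl acetate 7:3) with carrier steroids, ³H counting against uninhibited controls. IC50 from ≥5 concentrations in triplicate by linear regression of inhibition versus log[I].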

The target of test [2] is T1, Steroid 17-alpha-hydroxylase/17,20 lyase. As to the kind of experiment: Inhibition of rat microsomal 17,20-lyase component of P450-17alpha. The method, boiled down:
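Rat testicular microsomes (final 0.23 mg/mL protein) incubated at 37 °C for 30 min in 50 mM sodium phosphate pH 7.4 with NADPH generating system and radiolabelled 17α-hydroxyprogesterone (1 μM), inhibitor added in ethanol. Ether extraction, TLC (DCM/ethyl acetate 4:1) with carrier steroids, ³H scintillation counting versus no-inhibitor controls. IC50 from five or more concentrations in triplicate, linear regression of inhibition versus log[I].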

Turning to `Clc1ccc(Cn2ccnc2)cc1Cl`, the IC50 was determined as 12.2 µM in test [1] and 2.07 µM in test [2].

For `N#Cc1ccc(Cn2ccnc2)cc1`, the results for the IC50 in test [1] and in test [2] were 40.3 µM and 7.67 µM, respectively.

Take `Brc1cc(Br)cc(Cn2ccnc2)c1`: the IC50 in test [1] stood at 25.9 µM; in test [2] it was 3.16 µM.

As for `Ic1ccc(Cn2ccnc2)cc1`, the IC50 worked out at 10.1 µM in test [1] and 1.58 µM in test [2].

Take `O=[N+]([O-])c1ccc(Cn2ccnc2)cc1`: the IC50 turned out to be 25.4 µM in test [1] and 7.17 µM in test [2].

On to `Cc1ccc(Cn2ccnc2)cc1`, for which the figures for the IC50 in test [1] and in test [2] were 50.6 µM and 8.81 µM, respectively.

Regarding `Clc1ccc(Cn2ccnc2)cc1`, the figures for the IC50 in test [1] and in test [2] were 31.6 µM and 2.81 µM, respectively.

`Fc1ccc(Cn2ccnc2)cc1`: the IC50 in test [1] came to 86.6 µM; in test [2], 18.4 µM.

Regarding `c1ccc(Cn2ccnc2)cc1` [BENZYLIMIDAZOLE], the IC50 in test [1] is 215 µM; in test [2], 39.1 µM.

Consider `Fc1cc(F)cc(Cn2ccnc2)c1`, for which the IC50 in test [1] came out at 83.1 µM; in test [2], 11.8 µM.

As to `Oc1ccc(Cn2ccnc2)cc1`, the IC50 was found to be 72.1 µM in test [1] and 8.22 µM in test [2].

As for `CC(=O)N1CCN(c2ccc(OCC3COC(Cn4ccnc4)(c4ccc(Cl)cc4Cl)O3)cc2)CC1` (configuration not stated) [KETOCONAZOLE], the IC50 in test [1] came out at 3.76 µM; in test [2] it was 1.66 µM.

`Clc1cc(Cl)cc(Cn2ccnc2)c1`: the IC50 in test [1] was 22.6 µM; in test [2], 3.34 µM.

With `FC(F)(F)c1cc(Cn2ccnc2)cc(C(F)(F)F)c1`, the figures for the half-maximal inhibitory concentration (IC50) in test [1] and in test [2] were 245 µM and 19.5 µM, respectively.

With `Fc1ccc(Cn2ccnc2)cc1F`, the figures for the IC50 in test [1] and in test [2] were 70.7 µM and 9.6 µM, respectively.

Take `Brc1ccc(Cn2ccnc2)cc1`: the IC50 in test [1] stood at 53.4 µM; in test [2], 6.76 µM.

For orientation: IC50 means the point on the concentration scale where inhibition reaches its midpoint. Read a low IC50 as higher potency.
